In ChEMBL document CHEMBL1123923, “Steroidal silicon side-chain analogues as potential antifertility agents” (1987):

Experiments:
[1] = target: T1, Estrogen receptor (Rattus norvegicus) (UniProt P06211+Q62986); experiment: Oral estrogenic activity in 21 day old immature ovariectomized rats at 1000 ug; assay type: functional
How it was run: (§1)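 Rats dosed orally with compound suspended in 0.5% (carboxymethyl)cellulose, 10 animals per dose, daily for 4 days starting on the day of ovariectomy. Autopsy on the day after the last dose. Read-outs were the increase in uterine weight and cornification of vaginal smears, taken from animals with open vaginas, compared against a standard estrogen.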

Rattus norvegicus [2] = species on record: Rattus norvegicus; experiment: Antifertility activity measured as minimum protective dose for prevention of pregnancy in rats; assay type: functional; parameters: unit not given here
How it was run: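 Oral dosing in adult cycling female rats selected in the proestrous phase, 10 animals per dose, with treatment starting on the day of proestrus.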

[3] = target: T1, Estrogen receptor (Rattus norvegicus); experiment: Oral estrogenic activity in 21 day old immature ovariectomized rats at 200 ug; assay type: functional; how it was run: as §1
[4] = target: T1, Estrogen receptor (Rattus norvegicus); experiment: Oral estrogenic activity in 21 day old immature ovariectomized rats at 500 ug; assay type: functional; how it was run: as §1
[5] = target: T1, Estrogen receptor (Rattus norvegicus)
Rattus norvegicus [6] = species on record: Rattus norvegicus; experiment: Separation of antifertility from estrogenic activity in rats was measured; assay type: functional

With `CCCC[Si](C=C[C@]1(O)CC[C@H]2[C@@H]3CCc4cc(O)ccc4[C@H]3CC[C@@]21C)(CCCC)CCCC` as the molecule, how does the Estrogenic potency [1] read?
The Estrogenic potency was 0.

What about the Antifertility potency (Rattus norvegicus [2]) of the same molecule?
Its Antifertility potency is 0.

What does the source list for `C=C([C@]1(O)CC[C@H]2[C@@H]3CCc4cc(O)ccc4[C@H]3CC[C@@]21C)[Si](c1ccccc1)(c1ccccc1)c1ccccc1`?
Estrogenic potency [3]: 0; Antifertility potency (Rattus norvegicus [2]): 0

`C[C@]12CC[C@@H]3c4ccc(O)cc4CC[C@H]3[C@@H]1CC[C@@]2(O)/C=C/[Si](c1ccccc1)(c1ccccc1)c1ccccc1` was tested. Which Estrogenic potency [3] did it give?
Its Estrogenic potency is 0.

And the Antifertility potency (Rattus norvegicus [2])?
Its Antifertility potency is 0.

Which Estrogenic potency [4] does the source give for `C=C([C@]1(O)CC[C@H]2[C@@H]3CCc4cc(O)ccc4[C@H]3CC[C@@]21C)[Si](CCCC)(CCCC)CCCC` here?
Its Estrogenic potency is 0.

What about the Antifertility potency (Rattus norvegicus [2]) of the same molecule?
Its Antifertility potency is 0.

Which Estrogenic potency [5] does the source give for `C[C@]12CC[C@@H]3c4ccc(O)cc4CC[C@H]3[C@@H]1CC[C@@]2(O)C#C[Si](C)(C)CCC(F)(F)F` here?
Its Estrogenic potency is 19.

And the Separation (Rattus norvegicus [6])?
The Separation was 8.

What about the Antifertility potency (Rattus norvegicus [2]) of the same molecule?
The Antifertility potency was 150.

How did the Estrogenic potency [5] turn out when `CC(Cl)[Si](C)(C)C#C[C@]1(O)CC[C@H]2[C@@H]3CCc4cc(O)ccc4[C@H]3CC[C@@]21C` (stereo partly drawn) was run?
Its Estrogenic potency is 45.

And the Separation (Rattus norvegicus [6])?
Its Separation is 7.

And the Antifertility potency (Rattus norvegicus [2])?
Its Antifertility potency is 300.

Which results are given for `CC[Si](C#C[C@]1(O)CC[C@H]2[C@@H]3CCc4cc(O)ccc4[C@H]3CC[C@@]21C)(CC)C(C)(C)C`?
Estrogenic potency [5]: 31; Separation (Rattus norvegicus [6]): 10; Antifertility potency (Rattus norvegicus [2]): 300

Which results are given for `C=C([C@]1(O)CC[C@H]2[C@@H]3CCc4cc(O)ccc4[C@H]3CC[C@@]21C)[Si](C)(C)C`?
Estrogenic potency [5]: 0.4; Separation (Rattus norvegicus [6]): 5; Antifertility potency (Rattus norvegicus [2]): 2

Which results are given for `C[C@]12CC[C@@H]3c4ccc(O)cc4CC[C@H]3[C@@H]1CC[C@@]2(O)C#C[Si](C)(C)c1ccccc1`?
Estrogenic potency [5]: 7; Separation (Rattus norvegicus [6]): 4.7; Antifertility potency (Rattus norvegicus [2]): 33

For `CCC(C#C[C@]1(O)CC[C@H]2[C@@H]3CCc4cc(O)ccc4[C@H]3CC[C@@]21C)(CC)CC`, which Estrogenic potency [1] is on record?
Its Estrogenic potency is 0.

What about the Antifertility potency (Rattus norvegicus [2]) of the same molecule?
Its Antifertility potency is 0.

`C[C@]12CC[C@@H]3c4ccc(O)cc4CC[C@H]3[C@@H]1CC[C@@]2(O)C#C[Si]1(C)CCCCC1` was tested. Which Estrogenic potency [5] did it give?
Its Estrogenic potency is 25.

What about the Separation (Rattus norvegicus [6]) of the same molecule?
Its Separation is 10.

And the Antifertility potency (Rattus norvegicus [2])?
Its Antifertility potency is 250.
